From ChEMBL document CHEMBL2406929, “An optimized pyrimidinol multifunctional radical quencher” (ACS Med Chem Lett, 2013)
Calls of active or inactive are those of the source. The calls are words filed in the database; no cut-off is given here.

Legend:
Homo sapiens [1] = species: Homo sapiens; assay: Reversal of 4-nitrobenzoate-induced reduction in mitochondrial ATP level in CoQ10-deficient human Friedreich's ataxia lymphocytes at 10 uM after 6 days by bioluminescence assay; assay type: functional
[2] = Effect on total ATP level in human Friedreich's ataxia lymphocytes at 25 uM after 48 hrs by bioluminescence assay relative to control; assay type: functional
Summary of the method: (§1)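 Total cellular ATP measured in CoQ10-deficient and FRDA lymphocytes grown in glucose-free medium supplemented with galactose, so that cells rely on oxidative phosphorylation. Compounds tested at 5, 10 and 25 μM for 48 h, added from DMSO (final <0.5%). ATP expressed as % of untreated control.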

[3] = Effect on total ATP level in human Friedreich's ataxia lymphocytes at 10 uM after 48 hrs by bioluminescence assay relative to control; assay type: functional; summary of the method: as §1
[4] = Effect on total ATP level in human Friedreich's ataxia lymphocytes at 5 uM after 48 hrs by bioluminescence assay relative to control; assay type: functional; summary of the method: as §1
Homo sapiens [5] = species: Homo sapiens; assay: Reversal of 4-nitrobenzoate-induced reduction in mitochondrial ATP level in CoQ10-deficient human Friedreich's ataxia lymphocytes at 5 uM after 6 days by bioluminescence assay; assay type: functional
[6] = Effect on total ATP level in CoQ10-deficient human GM17932 cells at 25 uM after 48 hrs by bioluminescence assay relative to control; assay type: functional; summary of the method: as §1
[7] = Effect on total ATP level in CoQ10-deficient human GM17932 cells at 10 uM after 48 hrs by bioluminescence assay relative to control; assay type: functional; summary of the method: as §1
[8] = Effect on total ATP level in CoQ10-deficient human GM17932 cells at 5 uM after 48 hrs by bioluminescence assay relative to control; assay type: functional; summary of the method: as §1
Homo sapiens [9] = species: Homo sapiens; assay: Cytoprotective activity against diethyl maleate-induced loss of mitochondrial membrane integrity in human Friedreich's ataxia lymphocytes at 500 nM incubated overnight prior to diethyl maleate-treatment measured after 140 mins by TMRM staining-based FACS flow cytometric analysis relative to control; assay type: functional
Summary of the method: (§2)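 Δψm in FRDA lymphocytes after diethyl maleate treatment. Cells stained with 250 nM TMRM and analyzed by flow cytometry on the FL2-H channel, 10,000 events per sample. Result is the % of cells with intact Δψm (top-right quadrant). FCCP uncoupler used as positive control. Final DMSO <0.5%. Means ± SEM of three independent experiments run in duplicate.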

Homo sapiens [10] = species: Homo sapiens; assay: Cytoprotective activity against diethyl maleate-induced loss of mitochondrial membrane integrity in human Friedreich's ataxia lymphocytes at 250 nM incubated overnight prior to diethyl maleate-treatment measured after 140 mins by TMRM staining-based FACS flow cytometric analysis relative to control; assay type: functional; summary of the method: as §2
Homo sapiens [11] = species: Homo sapiens; assay: Cytoprotective activity against diethyl maleate-induced loss of mitochondrial membrane integrity in human Friedreich's ataxia lymphocytes at 100 nM incubated overnight prior to diethyl maleate-treatment measured after 140 mins by TMRM staining-based FACS flow cytometric analysis relative to control; assay type: functional; summary of the method: as §2
Homo sapiens [12] = species: Homo sapiens; assay: Antioxidant activity in human Friedreich's ataxia lymphocytes assessed as inhibition of diethyl maleate-induced lipid peroxidation at 100 to 500 nM incubated overnight prior to diethyl maleate-treatment measured after 120 mins by C11-BODIPY581/591 staining-based FACS flow cytometric analysis; assay type: functional
Summary of the method: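 Glutathione depletion by diethyl maleate in FRDA lymphocytes. Cells stained with C11-BODIPY581/591; oxidized green fluorescence read by FACS on the FL1-H channel. Lipid peroxidation taken as the increase in geometric mean fluorescence intensity relative to the untreated control, expressed as % scavenging activity. Compounds added from DMSO (final DMSO <0.5%). Mean ± SEM, n = 3.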

[13] = Cytoprotective activity against BSO-induced cell death in human Friedreich's ataxia fibroblasts preincubated for 12 hrs prior to BSO-treatment measured after 48 hrs by luminescence assay
Homo sapiens [14] = species: Homo sapiens; assay: Decrease in total ATP level in human Friedreich's ataxia lymphocytes after 48 hrs by bioluminescence assay; assay type: functional; summary of the method: as §1
Homo sapiens [15] = species: Homo sapiens; assay: Decrease in total ATP level in CoQ10-deficient human GM17932 cells after 48 hrs by bioluminescence assay; assay type: functional; summary of the method: as §1
Homo sapiens [16] = species: Homo sapiens; assay: Decrease in mitochondrial ATP level in CoQ10-deficient human Friedreich's ataxia lymphocytes at 5 uM after 6 days by bioluminescence assay in presence of 4-nitrobenzoate; assay type: functional
Homo sapiens [17] = species: Homo sapiens; assay: Decrease in mitochondrial ATP level in CoQ10-deficient human Friedreich's ataxia lymphocytes at 5 uM after 6 days by bioluminescence assay; assay type: functional

SMILES	Activity (Homo sapiens [1])	Activity [2] [%]	Activity [3] [%]	Activity [4] [%]	Activity (Homo sapiens [5])	Activity [6] [%]	Activity [7] [%]	Activity [8] [%]	Activity (Homo sapiens [9]) [%]	Activity (Homo sapiens [10]) [%]	Activity (Homo sapiens [11]) [%]	inhibition (Homo sapiens [12])	EC50 [13] [nM]	Activity (Homo sapiens [14])	Activity (Homo sapiens [15])	Activity (Homo sapiens [16])	Activity (Homo sapiens [17])
COc1nc(N(C)C)nc(CCCCCCCCCCO)c1O	inactive	46	66	80	Active	54	95	102	68	48	32	Active	345				
COc1nc(N(C)C)nc(CCCCCCCCCCOCC23CC4CC(CC(C4)C2)C3)c1O		72	103	107		64	97	105	90	82	63	Active	32				
CCCCCCCCCCCCCCCCCCc1nc(N(C)C)nc(OC)c1O		102	102	101		96	98	98	73	55	39	Active	266				
CCCCCCCCCCc1nc(N(C)C)nc(OC)c1O		58	87	94		58	83	96	88	80	68		68				
CCCCCCCCCCCCCCCCc1nc(N(C)C)nc(OC)c1OC(C)=O		92	101	109		96	109	116									
CCCCCCCCCCC1=C(C)C(=O)C(OC)=C(OC)C1=O [DECYLUBIQUINONE]		63	76	93		63	99	100	90	82	60		56	Dose-dependent effect	Dose-dependent effect		
CCCCCCCCCCCCCCc1nc(N(C)C)nc(OC)c1O		55	97	109		65	97	105	92	88	77	Active	22				
CCCCCCCCCCCCCCCCc1nc(N(C)C)nc(OC)c1O		80	96	108	Active	90	106	118	92	90	81	Active	25				
COC1=C(OC)C(=O)C(CCCCCCCCCCO)=C(C)C1=O [IDEBENONE]		3	46	73		2	46	80	45	26	18		551	Dose-dependent effect	Dose-dependent effect	Active	Active
Cc1nc(N(C)C)nc(CCCCCCCCCCO)c1O		28	46	77		46	86	99	56	37	25		456				
